According to ChEMBL document CHEMBL1817572, “New, potent, selective, and short-acting peptidic V1a receptor agonists” (J Med Chem, 2011):
Numbered stars: 1 amine (or outer) side, 2 acyl side, 3 side chain; on linkers, the order of the positions; unused ones are H or OH. Bridge positions count the residues as written; N and C are the ends. Square brackets hold non-standard residues; d marks the D form. Peptide text beside a SMILES is read from it. * marks the point of attachment. X5 = CC(C)CCNCCC[C@H](N[*:1])C(=O)[*:2]; Bta = N[C@@H](Cc1csc2ccccc12)C(=O)O; Orn(iPr) = CC(C)NCCC[C@H](N)C(=O)O; Dab(iPr) = CC(C)NCC[C@H](N)C(=O)O; 3Pal = N[C@@H](Cc1cccnc1)C(=O)O; 2Thi = N[C@@H](Cc1cccs1)C(=O)O; Aad = N[C@@H](CCCC(=O)O)C(=O)O; Cha = N[C@@H](CC1CCCCC1)C(=O)O; Orn = NCCC[C@H](N)C(=O)O; Dab = NCC[C@H](N)C(=O)O; Dap = NC[C@H](N)C(=O)O; N(Me)OMe = CON(C)*; NHCH2CH2OH = OCCN*

Columns and labels:
[1] = target: Vasopressin V2 receptor (Homo sapiens, UniProt P30518); test: Agonist activity at recombinant human vasopressin V2 receptor expressed in HEK293 cells by luciferase reporter gene assay; assay type: functional, cell-based
Sequence of Vasopressin V2 receptor (P30518 whole entry): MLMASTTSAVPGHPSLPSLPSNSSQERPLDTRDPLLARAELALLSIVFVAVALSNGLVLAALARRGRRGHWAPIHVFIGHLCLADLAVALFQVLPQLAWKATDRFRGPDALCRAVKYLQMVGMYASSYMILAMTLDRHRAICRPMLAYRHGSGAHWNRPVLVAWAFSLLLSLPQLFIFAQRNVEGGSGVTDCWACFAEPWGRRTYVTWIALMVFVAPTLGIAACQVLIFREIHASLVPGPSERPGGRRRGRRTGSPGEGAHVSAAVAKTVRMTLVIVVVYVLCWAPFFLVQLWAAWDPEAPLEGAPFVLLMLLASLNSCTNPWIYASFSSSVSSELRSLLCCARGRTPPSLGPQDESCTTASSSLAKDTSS

[2] = target: Vasopressin V1a/V2 (Homo sapiens) (UniProt P30518+P37288); test: Selectivity ratio of EC50 for human vasopressin V2 receptor to EC50 for human vasopressin V1a receptor
Sequence of Vasopressin V1a/V2 (Homo sapiens) (P30518 whole entry, looked up): as the sequence (P30518 whole entry) above
Sequence of Vasopressin V1a/V2 (Homo sapiens) (P37288 whole entry, looked up): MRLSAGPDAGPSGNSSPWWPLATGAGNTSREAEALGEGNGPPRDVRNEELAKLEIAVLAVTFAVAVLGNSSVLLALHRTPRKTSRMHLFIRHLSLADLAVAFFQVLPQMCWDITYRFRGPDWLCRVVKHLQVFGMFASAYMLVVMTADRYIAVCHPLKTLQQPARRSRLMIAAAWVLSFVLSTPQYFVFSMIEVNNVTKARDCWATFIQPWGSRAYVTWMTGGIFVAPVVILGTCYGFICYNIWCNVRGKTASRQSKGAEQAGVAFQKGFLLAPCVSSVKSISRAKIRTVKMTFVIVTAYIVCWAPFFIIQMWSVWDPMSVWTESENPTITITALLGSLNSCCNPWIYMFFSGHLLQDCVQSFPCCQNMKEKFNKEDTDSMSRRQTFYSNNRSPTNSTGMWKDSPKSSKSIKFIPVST

[3] = target: T1, Oxytocin receptor (Homo sapiens, UniProt P30559); test: Agonist activity at human OT receptor expressed in CHO-K1 cells by luciferase reporter gene assay; assay type: functional, cell-based
T1 sequence (P30559 whole entry): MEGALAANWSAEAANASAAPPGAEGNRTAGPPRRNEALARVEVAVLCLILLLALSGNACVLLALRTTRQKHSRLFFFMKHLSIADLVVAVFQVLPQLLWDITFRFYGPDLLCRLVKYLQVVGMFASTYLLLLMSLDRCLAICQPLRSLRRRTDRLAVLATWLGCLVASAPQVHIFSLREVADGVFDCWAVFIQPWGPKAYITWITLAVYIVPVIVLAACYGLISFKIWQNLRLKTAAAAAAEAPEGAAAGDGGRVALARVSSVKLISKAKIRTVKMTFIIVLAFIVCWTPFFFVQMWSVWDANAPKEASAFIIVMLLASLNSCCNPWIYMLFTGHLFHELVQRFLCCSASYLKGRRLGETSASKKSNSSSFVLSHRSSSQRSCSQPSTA

[4] = target: Vasopressin V1a receptor (Homo sapiens, UniProt P37288); test: Agonist activity at recombinant human vasopressin V1a receptor expressed in HEK293 cells by luciferase reporter gene assay; assay type: functional, cell-based
Sequence of Vasopressin V1a receptor (P37288 whole entry): as the sequence (P37288 whole entry, looked up) above

[5] = organism: Homo sapiens; test: Selectivity ratio of EC50 for human oxytocin receptor to EC50 for human vasopressin V1a receptor
[6] = target: T2, Vasopressin V1b receptor (Homo sapiens, UniProt P47901); test: Agonist activity at recombinant human vasopressin V1b receptor expressed in Flp-In-293 cells by luciferase reporter gene assay; assay type: functional, cell-based
T2 sequence (P47901 whole entry): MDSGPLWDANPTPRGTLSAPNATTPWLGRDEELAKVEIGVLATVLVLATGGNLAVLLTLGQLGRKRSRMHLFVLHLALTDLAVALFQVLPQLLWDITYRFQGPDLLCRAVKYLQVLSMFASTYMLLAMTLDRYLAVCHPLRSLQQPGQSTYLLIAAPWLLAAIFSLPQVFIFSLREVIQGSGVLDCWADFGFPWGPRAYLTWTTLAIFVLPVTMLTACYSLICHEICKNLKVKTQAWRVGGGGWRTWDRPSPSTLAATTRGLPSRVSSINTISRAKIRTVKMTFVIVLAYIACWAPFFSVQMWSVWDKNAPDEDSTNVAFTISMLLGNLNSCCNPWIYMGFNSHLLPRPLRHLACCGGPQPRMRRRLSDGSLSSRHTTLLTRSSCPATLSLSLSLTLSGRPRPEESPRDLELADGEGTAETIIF
Procedure, shortened: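 Reporter gene assays in HEK293 cells transiently cotransfected with V1a (human or rat) or human V2 receptor vector plus NFAT-luciferase (V1a) or CRE-luciferase (V2) reporter; V1b in Flp-In-293 stably expressing receptor, OT in CHO-K1 stably expressing receptor, both transiently transfected with NFAT-luciferase. Two days post-transfection, peptides added for 5 h at 37 °C, lysis with luciferin, luminescence read.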

[7] = organism: Homo sapiens; test: Selectivity ratio of EC50 for human vasopressin V1b receptor to EC50 for human vasopressin V1a receptor

Structure (SMILES)	EC50 ([1]; read-out: EC50)	Ratio EC50 [2]	EC50 ([3]; read-out: EC50)	EC50 ([3]; read-out: pEC50 (converted))	EC50 ([4]; read-out: EC50)	Ratio EC50 [5]	EC50 ([6]; read-out: EC50)	Ratio EC50 [7]	EC50 ([3]; cho-k1, read-out: EC50)	EC50 ([1]; hek293, read-out: EC50)	EC50 ([1]; read-out: pEC50 (converted))	EC50 ([4]; hek293, read-out: EC50)	EC50 ([4]; read-out: pEC50 (converted))	EC50 ([6]; flp-in-293, read-out: EC50)	EC50 ([6]; read-out: pEC50 (converted))
CC[C@H](C)[C@@H]1NC(=O)[C@H](Cc2ccccc2)NC(=O)[C@@H](N)CSSC[C@@H](C(=O)N2CCC[C@H]2C(=O)N[C@@H](CCCN)C(=O)NCC(N)=O)NC(=O)[C@H](CC(N)=O)NC(=O)[C@H](CCC(=O)NC)NC1=O (H-CFIE(NHMe)NCP[Orn]G-NH2; disulfide 1-6)	210 nM	35	> 10000 nM	174 nM	6 nM	> 1600	59 nM	9.8							
CC[C@H](C)[C@@H]1NC(=O)[C@H](Cc2ccccc2)NC(=O)[C@@H](N)CSSC[C@@H](C(=O)N2CCC[C@H]2C(=O)N[C@@H](CN)C(=O)NCC(N)=O)NC(=O)[C@H](CC(N)=O)NC(=O)[C@H](CCC(N)=O)NC1=O (H-CFIQNCP[Dap]G-NH2; disulfide 1-6)	720 nM	24		> 10000 nM	30 nM	> 330	210 nM	7	> 10000 nM						
CC[C@H](C)[C@@H]1NC(=O)[C@H](Cc2csc3ccccc23)NC(=O)[C@@H](N)CSSC[C@@H](C(=O)N2CCC[C@H]2C(=O)N[C@@H](CCN)C(=O)NCC(N)=O)NC(=O)[C@H](CC(N)=O)NC(=O)[C@H](CCC(N)=O)NC1=O (H-C[Bta]IQNCP[Dab]G-NH2; disulfide 1-6)				> 10000 nM			360 nM		> 10000 nM	> 10000 nM	> 10000 nM	> 1000 nM	> 1000 nM		
CC[C@H](C)[C@@H]1NC(=O)[C@H](Cc2ccccc2)NC(=O)[C@@H](N)CSSC[C@@H](C(=O)N2CCC[C@H]2C(=O)N[C@@H](CCCNCCC(C)C)C(=O)NCC(N)=O)NC(=O)[C@H](CC(N)=O)NC(=O)[C@H](CCC(N)=O)NC1=O (H-CFIQNCP[X5]G-NH2; disulfide 1-6)	190 nM	230	44 nM		0.82 nM	53	100 nM	120							
CC[C@H](C)[C@@H]1NC(=O)[C@H](Cc2ccccc2)NC(=O)[C@@H](N)CSSC[C@@H](C(=O)N2CCC[C@H]2C(=O)N[C@@H](CCCN)C(=O)NCC(N)=O)NC(=O)[C@H](CC(N)=O)NC(=O)[C@H](CCC(=O)N(C)OC)NC1=O (H-CFIE(N(Me)OMe)NCP[Orn]G-NH2; disulfide 1-6)	1200 nM	17		> 10000 nM	69 nM	> 140	540 nM	7.8	> 10000 nM						
CC[C@H](C)[C@@H]1NC(=O)[C@H](Cc2ccccc2)NC(=O)[C@@H](N)CSSC[C@@H](C(=O)N2CCC[C@H]2C(=O)N[C@@H](CCNC(C)C)C(=O)NCC(N)=O)NC(=O)[C@H](CC(N)=O)NC(=O)[C@H](CCCC(N)=O)NC1=O (H-CFI[Aad](NH2)NCP[Dab(iPr)]G-NH2; disulfide 1-6)	1100 nM	61		> 10000 nM	18 nM	> 550	960 nM	53	> 10000 nM						
CC[C@H](C)[C@@H]1NC(=O)[C@H](CC2CCCCC2)NC(=O)[C@@H](N)CSSC[C@@H](C(=O)N2CCC[C@H]2C(=O)N[C@@H](CCN)C(=O)NCC(N)=O)NC(=O)[C@H](CC(N)=O)NC(=O)[C@H](CC(N)=O)NC1=O (H-C[Cha]INNCP[Dab]G-NH2; disulfide 1-6)		> 6200		> 10000 nM	1.6 nM	> 6200	18 nM	11	> 10000 nM	> 10000 nM	> 10000 nM				
CC[C@H](C)[C@@H]1NC(=O)[C@H](Cc2cccs2)NC(=O)[C@@H](N)CSSC[C@@H](C(=O)N2CCC[C@H]2C(=O)N[C@@H](CCCNC(C)C)C(=O)NCC(N)=O)NC(=O)[C@H](CC(N)=O)NC(=O)[C@H](CC(N)=O)NC1=O (H-C[2Thi]INNCP[Orn(iPr)]G-NH2; disulfide 1-6)		> 710	860 nM		14 nM	61	260 nM	18		> 10000 nM	> 10000 nM				
NCCC[C@H](NC(=O)[C@@H]1CCCN1C(=O)[C@@H]1CSSC[C@H](N)C(=O)N[C@@H](Cc2ccccc2)C(=O)N[C@@H](Cc2ccccc2)C(=O)N[C@@H](CCC(N)=O)C(=O)N[C@@H](CC(N)=O)C(=O)N1)C(=O)NCC(N)=O (H-CFFQNCP[Orn]G-NH2; disulfide 1-6)	9.2 nM	65		> 10000 nM	0.14 nM	> 71000	15 nM	100	> 10000 nM						
CC[C@H](C)[C@@H]1NC(=O)[C@H](Cc2ccccc2)NC(=O)[C@@H](N)CSSC[C@@H](C(=O)N2CCC[C@H]2C(=O)N[C@@H](CCCN)C(=O)NCC(N)=O)NC(=O)[C@H](CC(N)=O)NC(=O)[C@H](CC(=O)NCCO)NC1=O (H-CFID(NHCH2CH2OH)NCP[Orn]G-NH2; disulfide 1-6)		> 1200		> 10000 nM	8 nM	> 1200	26 nM	3.2	> 10000 nM	> 10000 nM	> 10000 nM				
CC[C@H](C)[C@@H]1NC(=O)[C@H](Cc2cccnc2)NC(=O)[C@@H](N)CSSC[C@@H](C(=O)N2CCC[C@H]2C(=O)N[C@@H](CCN)C(=O)NCC(N)=O)NC(=O)[C@H](CC(N)=O)NC(=O)[C@H](CCC(N)=O)NC1=O (H-C[3Pal]IQNCP[Dab]G-NH2; disulfide 1-6)		> 330		> 10000 nM	30 nM	> 330	200 nM	6.6	> 10000 nM	> 10000 nM	> 10000 nM				
CC[C@H](C)[C@@H]1NC(=O)[C@H](Cc2ccc(O)cc2)NC(=O)[C@@H](N)CSSC[C@@H](C(=O)N2CCC[C@H]2C(=O)N[C@@H](CCCN)C(=O)NCC(N)=O)NC(=O)[C@H](CC(N)=O)NC(=O)[C@H](CCC(N)=O)NC1=O			3.3 nM		0.23 nM		56 nM								
CC[C@H](C)[C@@H]1NC(=O)[C@H](C)NC(=O)[C@@H](N)CSSC[C@@H](C(=O)N2CCC[C@H]2C(=O)N[C@@H](CCN)C(=O)NCC(N)=O)NC(=O)[C@H](CC(N)=O)NC(=O)[C@H](CCC(N)=O)NC1=O (H-CAIQNCP[Dab]G-NH2; disulfide 1-6)				> 10000 nM					> 10000 nM	> 10000 nM	> 10000 nM	> 1000 nM	> 1000 nM	> 10000 nM	> 10000 nM
